The term IC50 denotes the concentration that gives 50% inhibition.

A value given as a limit tells only on which side of the number the result lay.

Assay [1] can be described thus: Cytotoxicity against human KB cells assessed as inhibition of cell proliferation after 72 hrs by SRB assay. Type of assay: functional, cell-based. The method in brief:
(§1)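 SRB assay. Cells were seeded, cultured overnight, then exposed to a gradient of agent concentrations for 72 h. Absorbance was read at 560 nm.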

The test system of assay [2] is A549. Description: Cytotoxicity against human A549 cells assessed as inhibition of cell proliferation after 72 hrs by SRB assay. Type of assay: functional, cell-based. The following applies: A549, 72 h. The method in brief:
as §1
For orientation: The SRB assay estimates cell density from bound dye.

Assay [3] in a line: Cytotoxicity against human KB/VCR cells assessed as inhibition of cell proliferation after 72 hrs by SRB assay. It counts as functional, cell-based. In outline:
as §1

In assay [4] the test system is A549. Description: Potency index, ratio of IC50 for artemisinin to IC50 for test compound against human A549 cells. Type of assay: functional.
For assay [5], the system named is KB. Description: Potency index, ratio of IC50 for artemisinin to IC50 for test compound against human KB cells. It counts as functional.
The nature of assay [6]: Potency index, ratio of IC50 for artemisinin to IC50 for test compound against human KB/VCR cells. It counts as functional.
The test system of the next assay is HepG2. Kind of assay: Cytotoxicity against human HepG2 cells by MTT assay. Type of assay: functional, cell-based. In general terms: Tetrazolium assays rely on reduction of a dye to a coloured formazan, in cell work by metabolically active cells.
The test system of the next assay is L1210. Description: Cytotoxicity against mouse L1210 cells by MTT assay. It counts as functional, cell-based.
The test system of assay [7] is KB. Kind of assay: Selectivity index, ratio of IC50 for human KB/VCR cells to IC50 for human KB cells. Type of assay: functional.
Assay [8] relates to A549. Kind of assay: Selectivity index, ratio of IC50 for human A549 cells to IC50 for human KB cells. It counts as functional.

With `C[C@@H]1CC[C@@H]2[C@]34OO[C@](C)(CC[C@@H]13)O[C@H]4OC(=O)[C@@]21CC(c2ccccc2)=NO1`, the IC50 (in assay [1]; in the assay on A549 [2]; in [3]) was above 20 µM each time.

Turning to `COc1ccc2c(c1)CCN1O[C@@]3(C[C@H]21)[C@@H](OCCN1CCOCC1)O[C@@H]1O[C@@]2(C)CC[C@H]4[C@H](C)CC[C@@H]3[C@@]14OO2`, the IC50 (in assay [1]; in the assay on A549 [2]; in assay [3]) was above 20 µM each time.

In the case of `CO[C@@H]1O[C@@H]2O[C@@]3(C)CC[C@H]4[C@H](C)CC[C@@H]([C@]15CC(c1ccc(Cl)cc1)=NO5)[C@@]24OO3`, the IC50 in assay [1] and in [3] was above 20 µM throughout.

As to `COc1ccc(C2=NO[C@@]3(C2)C(=O)O[C@@H]2O[C@@]4(C)CC[C@H]5[C@H](C)CC[C@@H]3[C@@]25OO4)cc1OC`, the IC50 (in assay [1]; in the assay with A549 [2]; in assay [3]) was above 20 µM throughout.

Turning to `C[C@@H]1CC[C@H]2[C@@H](C)C(=O)O[C@@H]3O[C@@]4(C)CC[C@@H]1[C@]32OO4` [ARTEMISININ], the IC50 (in [1]; in the assay with A549 [2]; in assay [3]) was above 20 µM throughout.

With `COc1ccc(C2=NO[C@@]3(C2)C(=O)O[C@@H]2O[C@@]4(C)CC[C@H]5[C@H](C)CC[C@@H]3[C@@]25OO4)cc1`, the IC50 (in assay [1]; in the assay on A549 [2]; in assay [3]) was above 20 µM throughout.

In the case of `CCO[C@@H]1O[C@@H]2O[C@@]3(C)CC[C@H]4[C@H](C)CC[C@@H]([C@]15C[C@@H]1c6ccc(OC)cc6CCN1O5)[C@@]24OO3`, the IC50 (in assay [1]; in the assay with A549 [2]; in assay [3]) was above 20 µM in each case.

Consider `C[C@@H]1CC[C@@H]2[C@]34OO[C@](C)(CC[C@@H]13)O[C@H]4OC(=O)[C@@]21CC(c2ccc(Cl)cc2)=NO1`, for which the values for the IC50 (in assay [1]; in the assay with A549 [2]; in [3]) were 13.9 µM, above 20 µM and 14 µM, respectively.

For `CC[C@]1(O)C[C@H]2CN(CCc3c([nH]c4ccccc34)[C@@](C(=O)OC)(c3cc4c(cc3OC)N(C=O)[C@H]3[C@@](O)(C(=O)OC)[C@H](OC(C)=O)[C@]5(CC)C=CCN6CC[C@]43[C@@H]65)C2)C1` [VINCRISTINE], the IC50 in assay [1] was determined as 0.00087 µM; in the assay on A549 [2] it was 0.0368 µM; in [3], 0.387 µM.

Regarding `COc1ccc2c(c1)CCN1O[C@@]3(C[C@H]21)C(=O)O[C@@H]1O[C@@]2(C)CC[C@H]4[C@H](C)CC[C@@H]3[C@@]14OO2`, the IC50 in [1] was 1.47 µM; in the assay on A549 [2], 5.01 µM; in [3] it was 3.16 µM. The “Ratio IC50” value (with A549 [4]; with KB [5]; in assay [6]) was 4 each time.

Consider `COc1ccc2c(c1)CCN1O[C@@]3(C[C@H]21)[C@@H](F)O[C@@H]1O[C@@]2(C)CC[C@H]4[C@H](C)CC[C@@H]3[C@@]14OO2`, for which the IC50 in [1] and in assay [3] was above 20 µM each time.

Turning to `C[C@@H]1CC[C@@H]2[C@]34OO[C@](C)(CC[C@@H]13)O[C@H]4OC(=O)[C@@]21C[C@@H]2CCCN2O1`, the figures for the IC50 (in assay [1]; with A549 [2]; in [3]) were 2.34 µM, 10.5 µM and 3.35 µM, respectively.

Turning to `COc1ccc2c(c1)CCN1O[C@@]3(C[C@H]21)C(=O)O[C@@H]1O[C@@]2(C)CC[C@H]4[C@H](C)CC[C@@H]3[C@@]14O2`, the IC50 in [1] was found to be 15.4 µM; in [3], 13.4 µM.

For the compound `COc1ccc2c(c1)CCN1O[C@@]3(C[C@H]21)[C@@H](OCCN1CCN(C)CC1)O[C@@H]1O[C@@]2(C)CC[C@H]4[C@H](C)CC[C@@H]3[C@@]14OO2`, the IC50 was 17.9 µM in assay [1], above 20 µM in the assay with A549 [2] and 16.9 µM in assay [3].

Take `COc1ccc2c(c1)CCN1O[C@@]3(C[C@@H]21)C(=O)O[C@@H]1O[C@@]2(C)CC[C@H]4[C@H](C)CC[C@@H]3[C@@]14OO2`: the IC50 in assay [1] and in [3] was above 20 µM in each case.

Turning to `CO[C@H]1O[C@@H]2O[C@@]3(C)CC[C@H]4[C@H](C)CC[C@@H]([C@]15CC(c1c(Cl)cccc1Cl)=NO5)[C@@]24OO3`, the IC50 was determined as 5.29 µM in [1], 14.4 µM with A549 [2] and 5.06 µM in assay [3].

Turning to `COc1ccc2c(c1)CCN1O[C@@]3(C[C@H]21)[C@H](OC)O[C@@H]1O[C@@]2(C)CC[C@H]4[C@H](C)CC[C@@H]3[C@@]14OO2`, the IC50 (in assay [1]; in the assay with A549 [2]; in assay [3]) was above 20 µM in each case.

On to `COc1cc(C2=NO[C@@]3(C2)C(=O)O[C@@H]2O[C@@]4(C)CC[C@H]5[C@H](C)CC[C@@H]3[C@@]25OO4)cc(OC)c1OC`, for which the IC50 (in assay [1]; with A549 [2]; in assay [3]) was above 20 µM in each case.

For `C[C@@H]1CC[C@@H]2[C@]34OO[C@](C)(CC[C@@H]13)O[C@H]4OC(=O)[C@@]21CC(c2c(Cl)cccc2Cl)=NO1`, the IC50 (in assay [1]; in the assay on A549 [2]; in assay [3]) was above 20 µM each time.

Regarding `CO[C@H]1O[C@@H]2O[C@@]3(C)CC[C@H]4[C@H](C)CC[C@@H]([C@]15CC(c1ccc(Cl)cc1)=NO5)[C@@]24OO3`, the IC50 in [1] and in [3] was above 20 µM in each case.

Consider `COc1ccc2c(c1)CCN1O[C@@]3(C[C@@H]21)C(=O)O[C@@H]1O[C@@]2(C)CC[C@H]4[C@H](C)CC[C@@H]3[C@@]14O2`, for which the IC50 in assay [1] and in assay [3] was above 20 µM in each case.

In the case of `COc1cc2c(cc1OC)[C@H]1C[C@]3(ON1CC2)C(=O)O[C@@H]1O[C@@]2(C)CC[C@H]4[C@H](C)CC[C@@H]3[C@@]14OO2`, the IC50 was determined as 2.53 µM in assay [1], 4.69 µM in the assay on A549 [2] and 2.35 µM in assay [3].

As to `COc1ccc2c(c1)CCN1O[C@@]3(C[C@H]21)[C@H](F)O[C@@H]1O[C@@]2(C)CC[C@H]4[C@H](C)CC[C@@H]3[C@@]14OO2`, the IC50 in [1] and in [3] was above 20 µM in each case.

`CCCCCCCCCCCCCCNC(=O)C[C@H]1O[C@@H]2O[C@@]3(C)CC[C@H]4[C@H](C)CC[C@@H]([C@H]1C)[C@@]24OO3`: it took 0.46 µM to reach half-maximal inhibition in the assay with HepG2 (IC50).

`C[C@H]1[C@@H](O[C@H](C#N)c2ccc(Br)cc2)O[C@@H]2O[C@@]3(C)CC[C@H]4[C@H](C)CC[C@@H]1[C@@]24OO3` had an IC50 with L1210 of 0.01 µM.

As for `COc1cc2c(cc1OC)[C@@H]1C[C@]3(ON1CC2)C(=O)O[C@@H]1O[C@@]2(C)CC[C@H]4[C@H](C)CC[C@@H]3[C@@]14OO2`, the IC50 (in assay [1]; in the assay with A549 [2]; in assay [3]) was above 20 µM throughout.

Turning to `CCO[C@H]1O[C@@H]2O[C@@]3(C)CC[C@H]4[C@H](C)CC[C@@H]([C@]15C[C@@H]1c6ccc(OC)cc6CCN1O5)[C@@]24OO3`, the IC50 (in [1]; in the assay on A549 [2]; in assay [3]) was above 20 µM throughout.

As for `C[C@@H]1CC[C@@H]2[C@]34OO[C@](C)(CC[C@@H]13)O[C@H]4OC(=O)[C@@]21C[C@@H]2c3ccccc3CCN2O1`, the “Ratio IC50” value with KB [7] and with A549 [8] was 3 each time. In addition, the figures for the IC50 (in [1]; with A549 [2]; in assay [3]) were 2.91 µM, 9.93 µM and 14 µM, respectively.

As to `CO[C@@H]1O[C@@H]2O[C@@]3(C)CC[C@H]4[C@H](C)CC[C@@H]([C@]15CC(c1c(Cl)cccc1Cl)=NO5)[C@@]24OO3`, the IC50 (in assay [1]; in the assay with A549 [2]; in [3]) was above 20 µM in each case.

Take `COC(=O)c1ccc(C2=NO[C@@]3(C2)C(=O)O[C@@H]2O[C@@]4(C)CC[C@H]5[C@H](C)CC[C@@H]3[C@@]25OO4)cc1`: the IC50 in assay [1] and in assay [3] was above 20 µM throughout.

Consider `C[C@@H]1CC[C@@H]2[C@]34OO[C@](C)(CC[C@@H]13)O[C@H]4OC(=O)[C@@]21C[C@H]2c3ccccc3CCN2O1`, for which the IC50 in assay [1] and in assay [3] was above 20 µM throughout.

With `C[C@@H]1CC[C@@H]2[C@]34OO[C@](C)(CC[C@@H]13)O[C@H]4OC(=O)[C@@]21C[C@@H]2COCCN2O1`, the IC50 in assay [1] and in assay [3] was above 20 µM throughout.

For `COc1ccc2c(c1)CCN1O[C@@]3(C[C@H]21)[C@@H](OC)O[C@@H]1O[C@@]2(C)CC[C@H]4[C@H](C)CC[C@@H]3[C@@]14OO2`, the IC50 (in assay [1]; in the assay with A549 [2]; in [3]) was above 20 µM each time.

The values are drawn from ChEMBL document CHEMBL3632476, “Novel spirobicyclic artemisinin analogues (artemalogues): Synthesis and antitumor activities” (Eur J Med Chem, 2015).
